Laboratory results: article PMC2606940 (The Journal of General Physiology, 2009)
Numbering of substitutions follows the chain as printed. Where two headings read alike, the source gives them in different places.

Columns and labels:
[1] = target: T1, CLC-0 E166F mutant (Torpedo marmorata, UniProt P21564, C212S/E166F); format: cell-based; details: read-out: Apparent affinity (K1/2)
T1 sequence (P21564 1-805 E166F/C212S): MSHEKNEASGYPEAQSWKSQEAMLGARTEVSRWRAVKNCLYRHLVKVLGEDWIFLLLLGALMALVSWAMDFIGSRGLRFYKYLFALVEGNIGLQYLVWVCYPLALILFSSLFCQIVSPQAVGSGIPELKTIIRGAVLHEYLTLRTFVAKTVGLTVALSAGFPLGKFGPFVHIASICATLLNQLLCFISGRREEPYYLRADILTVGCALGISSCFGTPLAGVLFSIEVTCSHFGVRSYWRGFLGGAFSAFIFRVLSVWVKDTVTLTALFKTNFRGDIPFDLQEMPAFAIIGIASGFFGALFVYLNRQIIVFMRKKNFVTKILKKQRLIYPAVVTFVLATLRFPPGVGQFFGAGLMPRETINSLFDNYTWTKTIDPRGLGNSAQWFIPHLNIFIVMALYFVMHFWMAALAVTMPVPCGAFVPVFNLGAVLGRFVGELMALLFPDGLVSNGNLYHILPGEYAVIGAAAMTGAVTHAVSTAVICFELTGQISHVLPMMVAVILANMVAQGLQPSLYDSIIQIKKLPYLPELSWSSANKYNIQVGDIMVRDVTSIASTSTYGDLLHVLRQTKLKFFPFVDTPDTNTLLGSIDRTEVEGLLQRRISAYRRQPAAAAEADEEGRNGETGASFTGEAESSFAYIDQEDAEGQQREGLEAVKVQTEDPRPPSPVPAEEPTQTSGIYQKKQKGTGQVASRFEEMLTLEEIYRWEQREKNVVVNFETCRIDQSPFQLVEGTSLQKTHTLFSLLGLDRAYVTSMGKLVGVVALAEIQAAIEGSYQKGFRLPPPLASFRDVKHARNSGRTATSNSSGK
In short: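 CLC-0 mutants (C212S background) were lipofectamine-transfected into HEK293 cells and recorded 1–3 d later from inside-out patches. Pipette and bath contained 130 mM NaCl, 5 MgCl2, 10 HEPES and 1 EGTA (pH 7.4). Test compound was perfused onto the cytoplasmic side. A +80 mV prepulse preceded steps to steady state. The last-10-ms current was normalized to bracketing blocker-free controls and fitted to a Langmuir function for K1/2.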

[2] = target: T2, CLC-0 E166Y mutant (Torpedo marmorata, UniProt P21564, C212S/E166Y); format: cell-based; details: read-out: Apparent affinity (K1/2)
T2 sequence (P21564 1-805 E166Y/C212S): T1 sequence (P21564 1-805 E166F/C212S) with F166Y
In short: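 CLC-0 mutants in the C212S background were transfected into HEK293 cells with lipofectamine and recorded 1–3 d later as excised inside-out patches. Both sides held 130 mM NaCl, 5 mM MgCl2, 10 mM HEPES and 1 mM EGTA, pH 7.4. CPA was perfused continuously onto the cytoplasmic face. Steady-state current over the last 10 ms was normalized to bracketing blocker-free controls and fitted to a Langmuir function for K1/2. Values are mean ± SEM of ~4–6 patches.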

| Structure (SMILES) | IC50 ([1]; −40 mV) [µM] | IC50 ([1]; −60 mV) [µM] | IC50 ([1]; −80 mV) [µM] | IC50 ([1]; −100 mV) [µM] | IC50 ([1]; −120 mV) [µM] | IC50 ([1]; −140 mV) [µM] | IC50 ([1]; −160 mV) [µM] | IC50 ([2]; −80 mV) [µM] | IC50 ([2]; −100 mV) [µM] | IC50 ([2]; −120 mV) [µM] | IC50 ([2]; −140 mV) [µM] | IC50 ([2]; −160 mV) [µM] | IC50 ([2]; −40 mV) [µM] | IC50 ([2]; −60 mV) [µM] |
| --- | --- | --- | --- | --- | --- | --- | --- | --- | --- | --- | --- | --- | --- | --- |
| CCCCCCCC(=O)O [octanoate] | 3090 ± 560 | 1630 ± 160 | 803 ± 50 | 455 ± 15 | 254 ± 7 | 150 ± 4 | 91 ± 1 | 16700 ± 650 | 11200 ± 540 | 7430 ± 410 | 4990 ± 310 | 3360 ± 180 | – | – |
| O=C(O)COc1ccc(Cl)cc1 [CPA, p-chlorophenoxy acetate] | 5120 ± 1720 | 2060 ± 300 | 730 ± 90 | 350 ± 30 | 170 ± 20 | 93 ± 12 | 47 ± 7 | 1370 ± 50 | 700 ± 10 | 380 ± 10 | 220 ± 10 | 130 ± 10 | 6180 ± 670 | 2790 ± 150 |
